In brackets after ≈: the same amount, converted by molar mass.
Legend:
[1] = test system: Mycolicibacterium smegmatis; experiment: Antimycobacterial activity against 6-weeks nutrient starved phase cultures of Mycobacterium smegmatis ATCC 14468 treated for 7 days measured after 4 weeks by agar dilution method; assay type: functional
[2] = test system: Mycobacterium tuberculosis; experiment: Antimycobacterial activity against 6-weeks nutrient starved phase cultures of Mycobacterium tuberculosis H37Rv treated for 7 days measured after 4 weeks by agar dilution method; assay type: functional
[3] = test system: Mycobacterium tuberculosis; experiment: Antimycobacterial activity against active log phase Mycobacterium tuberculosis H37Rv by agar dilution method; assay type: functional
Summary of the method: (§1)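 Log-phase cultures (M. tuberculosis H37Rv at OD 600; M. smegmatis ATCC 14468) tested by agar dilution following NCCLS-type MIC procedure, in duplicate. MIC taken as lowest concentration giving complete inhibition of bacterial growth.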

[4] = test system: Mycolicibacterium smegmatis; experiment: Antimycobacterial activity against active log phase Mycobacterium smegmatis ATCC 14468 by agar dilution method; assay type: functional; summary of the method: as §1
Isocitrate lyase = molecular target: T1, Isocitrate lyase (Mycobacterium tuberculosis, UniProt P9WKK7); experiment: Inhibition of Mycobacterium tuberculosis isocitrate lyase
T1 sequence (P9WKK7 whole entry): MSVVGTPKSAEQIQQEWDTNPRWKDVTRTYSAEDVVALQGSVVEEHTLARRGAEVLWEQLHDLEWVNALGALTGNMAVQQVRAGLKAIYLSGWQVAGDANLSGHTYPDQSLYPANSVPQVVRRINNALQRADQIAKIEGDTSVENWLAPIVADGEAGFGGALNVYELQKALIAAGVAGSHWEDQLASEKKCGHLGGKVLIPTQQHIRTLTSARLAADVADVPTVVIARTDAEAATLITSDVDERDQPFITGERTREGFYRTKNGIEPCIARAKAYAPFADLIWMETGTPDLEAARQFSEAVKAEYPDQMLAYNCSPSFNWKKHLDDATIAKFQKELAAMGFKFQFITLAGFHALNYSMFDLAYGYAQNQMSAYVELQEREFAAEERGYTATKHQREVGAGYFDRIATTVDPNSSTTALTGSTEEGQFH

[5] = Cytotoxicity against African green monkey Vero cells after 72 hrs by MTT assay; assay type: cell-based; conditions: chlorocebus sabaeus
Summary of the method: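 Vero cells exposed to a single concentration of 62.5 µg/mL for 72 h; viability read by cellular conversion of MTT to formazan (non-radioactive cell proliferation assay).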

[6] = Selectivity index, ratio of CC50 for African green monkey Vero cells to MIC for 6-weeks nutrient starved phase cultures of Mycobacterium tuberculosis H37Rv; assay type: functional
[7] = test system: Mycobacterium tuberculosis; experiment: Ratio of isoniazid MIC to compound MIC for active log phase Mycobacterium tuberculosis H37Rv by agar dilution method; assay type: functional
Summary of the method: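 MIC by agar dilution, following NCCLS-type guidance, against log-phase M. tuberculosis H37Rv (OD 600), run in duplicate. MIC is the lowest concentration that gives complete inhibition of bacterial growth. The line's ratio is isoniazid MIC divided by compound MIC.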

[8] = test system: Mycobacterium tuberculosis; experiment: Ratio of MIC for 6-weeks nutrient starved phase cultures of Mycobacterium tuberculosis H37Rv to MIC for active log phase Mycobacterium tuberculosis H37Rv; assay type: functional

| SMILES | MIC [1] [µM] | MIC [2] [µM] | MIC [3] [µM] | MIC [4] [µM] | IC50 (Isocitrate lyase) [µM] | CC50 at 72 h [5] [µM] | Selectivity Index [6] | Ratio [7] | Ratio [8] |
| --- | --- | --- | --- | --- | --- | --- | --- | --- | --- |
| CCN(CC)C(=O)CC[N+](=O)[O-] | > 287 | > 287 | > 287 | 287 (≈ 50 µg/mL) |  |  |  |  |  |
| O=C(CC[N+](=O)[O-])Nc1ccc(Cl)cn1 | 109 (≈ 25 µg/mL) | 54.4 (≈ 12.5 µg/mL) | 109 (≈ 25 µg/mL) | 218 (≈ 50 µg/mL) |  |  |  |  |  |
| O=C(CC[N+](=O)[O-])N1CCN(Cc2ccccc2)CC1 | > 180 | 90.1 (≈ 25 µg/mL) | > 180 | > 180 |  |  |  |  |  |
| Cc1cc(NC(=O)CC[N+](=O)[O-])ccc1Br | 43.5 (≈ 12.5 µg/mL) | 43.5 (≈ 12.5 µg/mL) | 43.5 (≈ 12.5 µg/mL) | 87.1 (≈ 25 µg/mL) | 36.8 |  |  |  |  |
| CCn1cc(C(=O)O)c(=O)c2cc(F)c(N3CCN(C(=O)CC[N+](=O)[O-])CC3C)c(F)c21 (configuration not stated) | 1.72 (≈ 0.778 µg/mL) | 1.72 (≈ 0.778 µg/mL) | 3.44 (≈ 1.56 µg/mL) | 6.91 (≈ 3.13 µg/mL) | 1.46 | > 138 |  |  |  |
| CCCN(CCC)C(=O)CC[N+](=O)[O-] | > 247 | > 247 | > 247 | > 247 |  |  |  |  |  |
| O=C(CC[N+](=O)[O-])Nc1ccc(F)cc1 | 236 (≈ 50 µg/mL) | 58.9 (≈ 12.5 µg/mL) | 118 (≈ 25 µg/mL) | 118 (≈ 25 µg/mL) |  |  |  |  |  |
| CCN1CCN(C(=O)CC[N+](=O)[O-])CC1 | 116 (≈ 25 µg/mL) | 29 (≈ 6.25 µg/mL) | 58.1 (≈ 12.5 µg/mL) | 58.1 (≈ 12.5 µg/mL) | 12.6 |  |  |  |  |
| O=C(O)c1cn(C2CC2)c2cc(N3CCN(C(=O)CC[N+](=O)[O-])CC3)c(F)cc2c1=O | 0.09 (≈ 0.0389 µg/mL) | 0.09 (≈ 0.0389 µg/mL) | 1.8 (≈ 0.778 µg/mL) | 0.09 (≈ 0.0389 µg/mL) | 0.12 | > 145 |  |  |  |
| COc1ccc(NC(=O)CC[N+](=O)[O-])cc1 | > 223 | 55.8 (≈ 12.5 µg/mL) | 223 (≈ 50 µg/mL) | 112 (≈ 25 µg/mL) |  |  |  |  |  |
| NNC(=O)c1ccncc1 [ISONIAZID] | > 365 | > 365 | 0.72 (≈ 0.0987 µg/mL) | 45.6 (≈ 6.25 µg/mL) |  | > 456 |  |  |  |
| O=C(CC[N+](=O)[O-])Nc1ccccc1 | > 257 | 64.4 (≈ 12.5 µg/mL) | 257 (≈ 50 µg/mL) | 129 (≈ 25 µg/mL) |  |  |  |  |  |
| Cc1ccnc(NC(=O)CC[N+](=O)[O-])c1 | 239 (≈ 50 µg/mL) | 59.8 (≈ 12.5 µg/mL) | 239 (≈ 50 µg/mL) | > 239 |  |  |  |  |  |
| O=C(O)CC[N+](=O)[O-] | > 420 | > 420 | > 420 | > 420 | 116 |  |  |  |  |
| O=C(CC[N+](=O)[O-])Nc1ccc(Cl)cc1 | 13.7 (≈ 3.13 µg/mL) | 27.3 (≈ 6.25 µg/mL) | 109 (≈ 25 µg/mL) | 54.7 (≈ 12.5 µg/mL) | 21.3 |  |  |  |  |
| O=C(CC[N+](=O)[O-])N1CCN(c2cccc(C(F)(F)F)c2)CC1 | 75.5 (≈ 25 µg/mL) | 37.7 (≈ 12.5 µg/mL) | 151 (≈ 50 µg/mL) | 75.5 (≈ 25 µg/mL) | 30.2 |  |  |  |  |
| O=C(O)c1cn(C2CC2)c2cc(N3CCNCC3)c(F)cc2c1=O [CIPROFLOXACIN] | 2.35 (≈ 0.779 µg/mL) |  |  |  |  |  |  |  |  |
| O=C(CC[N+](=O)[O-])N(Cc1ccccc1)Cc1ccccc1 | > 168 | > 168 | > 168 | 168 (≈ 50 µg/mL) |  |  |  |  |  |
| COc1c(N2C(C)CN(C(=O)CC[N+](=O)[O-])CC2C)c(F)cc2c(=O)c(C(=O)O)cn(C3CC3)c12 (configuration not stated) | 0.08 (≈ 0.0392 µg/mL) | 0.04 (≈ 0.0196 µg/mL) | 0.16 (≈ 0.0785 µg/mL) | 0.08 (≈ 0.0392 µg/mL) | 0.1 | > 127 | 3185 | 4.5 | 4 |
| Cc1ccc(NC(=O)CC[N+](=O)[O-])cc1 | > 240 | 60 (≈ 12.5 µg/mL) | 240 (≈ 50 µg/mL) | 120 (≈ 25 µg/mL) |  |  |  |  |  |
| O=C(CC[N+](=O)[O-])Nc1ccc(Br)cc1 | 91.5 (≈ 25 µg/mL) | 45.8 (≈ 12.5 µg/mL) | 183 (≈ 50 µg/mL) | 91.5 (≈ 25 µg/mL) | 32.5 |  |  |  |  |
| Cc1ccc(NC(=O)CC[N+](=O)[O-])c(C)c1 | > 225 | 75 (≈ 16.7 µg/mL) | 225 (≈ 50 µg/mL) | 225 (≈ 50 µg/mL) |  |  |  |  |  |
| CCn1cc(C(=O)O)c(=O)c2cc(F)c(N3CCN(C(=O)CC[N+](=O)[O-])CC3)cc21 | 0.95 (≈ 0.399 µg/mL) | 0.47 (≈ 0.198 µg/mL) | 1.85 (≈ 0.778 µg/mL) | 7.44 (≈ 3.13 µg/mL) | 0.2 | > 149 |  |  |  |
| O=C(CC[N+](=O)[O-])N1CCN(c2ccccc2)CC1 | > 190 | 47.5 (≈ 12.5 µg/mL) | 190 (≈ 50 µg/mL) | 190 (≈ 50 µg/mL) | 41.2 |  |  |  |  |
